In publication PMC7729387 (Journal of Antimicrobial Chemotherapy, 2020):
Converted amounts (≈) assume the structure as drawn. Where two headings read alike, the source gives them in different places.

Columns and labels:
[1] = tested on: type A and type B virus strains; settings: cited from earlier work
A/WSN/33 (H1N1) strain [2] = experiment: PK/PD analysis, sigmoid Emax model; assay type: in vivo, influenza A(H1N1) virus (BALB/c mice); settings: for E max (estimate) / E 0 (estimate): y = virus titre (log10 TCID50/mL)
Procedure, shortened: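 A/WSN/33-infected BALB/c mice were dosed subcutaneously from day 5 at 0.0625–8 mg/kg q24h, q12h or q6h for 1 day, five per group, in Tween 80/copolymer carbonate vehicle at pH ~9. Lung titres were read 24 h later by MDCK TCID50. PK parameters came from mean plasma levels after single 0.125–8 mg/kg doses, scaled for 0.0625–4 mg/kg. A sigmoid Emax model was fitted to individual-mouse titres and judged by adjusted R².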

[3] = PK of baloxavir acid after subcutaneous baloxavir acid in A/WSN/33-infected mice; assay type: in vivo, BALB/c mice; settings: sc baloxavir acid 0.125, 0.5, 2 and 8 mg/kg
A/WSN/33 (H1N1) strain [4] = assay type: in vivo, influenza A(H1N1) virus (BALB/c mice)
[5] = PK of baloxavir acid after oral baloxavir marboxil in A/WSN/33-infected mice; assay type: in vivo, BALB/c mice
Procedure, shortened: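 A/WSN/33-infected BALB/c mice each received a single oral dose of the prodrug at 0.5, 1.5, 5, 15 or 50 mg/kg. Blood was taken at 0.5–12 h, three mice per dose per timepoint. Plasma active acid and prodrug were measured by LC-MS/MS.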

[6] = humans; single-dose oral baloxavir marboxil; cited from earlier work
[7] = tested on: type A and type B virus strains; settings: plaque-reduction assay; cited from earlier work
A/WSN/33 (H1N1) strain [8] = experiment: PK/PD analysis, linear model; assay type: in vivo, influenza A(H1N1) virus (BALB/c mice); settings: y = virus titre (log10 TCID50/mL)
[9] = tested on: A/Osaka/129/2009 (H1N1pdm09); design: species or system influenza A(H1N1)pdm09 virus (BALB/c mice); settings: mouse, in vivo, po, 5 mg/kg
A/Hong Kong/8/68 (H3N2) = assay type: in vivo, influenza A(H3N2) virus (BALB/c mice); settings: oral 15 mg/kg twice daily
B/Hong Kong/5/72 = assay type: in vivo, influenza type B virus (BALB/c mice); settings: oral 15 mg/kg twice daily
influenza A virus = settings: 10 mg/kg, q24h daily, nude mice; cited from earlier work
influenza virus = settings: cited from earlier work
[10] = BXA in plasma, oral BXM 0.5 mg/kg
[11] = BXA in plasma, oral BXM 1.5 mg/kg
[12] = BXA in plasma, oral BXM 5 mg/kg
[13] = BXA in plasma, oral BXM 15 mg/kg
[14] = BXA in plasma, oral BXM 50 mg/kg
[15] = 24 h after single-dose oral treatment, patients with uncomplicated influenza, ref Phase 3 baloxavir marboxil studies
[16] = […], 24 h after initial dosing, 15 mg/kg

Structure (SMILES): O=C1c2c(O)c(=O)ccn2N([C@@H]2c3ccccc3SCc3c2ccc(F)c3F)[C@@H]2COCCN12 [baloxavir acid]
- inhibitory values, type A more potent than type B virus strains [1]: 4- to 5 fold
- E max (estimate) (A/WSN/33 (H1N1) strain [2]; x = AUC0–24 (ng·h/mL)): 1.091
- EC50 (estimate) (A/WSN/33 (H1N1) strain [2]; x = C 24): 4.767 ng/mL (≈ 9.86 nM)
- E 0 (estimate) (A/WSN/33 (H1N1) strain [2]; x = C 24 (ng/mL)): 3.928
- E max (estimate) (A/WSN/33 (H1N1) strain [2]; x = C 24 (ng/mL)): 1.499
- EC50 (estimate) (A/WSN/33 (H1N1) strain [2]; x = C max): 42.528 ng/mL (≈ 88 nM)
- E 0 (estimate) (A/WSN/33 (H1N1) strain [2]; x = C max (ng/mL)): 3.806
- E max (estimate) (A/WSN/33 (H1N1) strain [2]; x = C max (ng/mL)): 1.022
- EC50 (estimate) (A/WSN/33 (H1N1) strain [2]; x = C τ): 4.108 ng/mL (≈ 8.5 nM)
- E 0 (estimate) (A/WSN/33 (H1N1) strain [2]; x = C τ (ng/mL)): 3.958
- E max (estimate) (A/WSN/33 (H1N1) strain [2]; x = C τ (ng/mL)): 1.554
- E 0 (estimate) (A/WSN/33 (H1N1) strain [2]; x = T >50 (h)): 3.588
- E max (estimate) (A/WSN/33 (H1N1) strain [2]; x = T >50 (h)): 1.913
- plasma concentration versus dose [3]: increased dose proportionally from 0.125 to 8 mg/kg
- virus titres versus vehicle or oseltamivir phosphate 5 eq mg/kg, q12h (A/WSN/33 (H1N1) strain [4]; […], 24 h post-treatment initiation, all groups): numerically lower
- plasma exposure versus dose ([5]; BXA in plasma after oral baloxavir marboxil 0.5–50 mg/kg): increased dose proportionally up to 15 mg/kg
- AUC0–12 [5, 10]: 22.0 ng·h/mL
- AUC0–∞ [5, 10]: 22.7 ng·h/mL
- C max [5, 10]: 5.05 ng/mL
- T max [5, 10]: 1.00 h
- t ½,z ([5]; BXA in plasma, oral BXM 0.5 mg/kg, t½,4–10 h): 2.24 h
- AUC0–12 [5, 11]: 62.6 ng·h/mL
- AUC0–∞ [5, 11]: 66.1 ng·h/mL
- C max [5, 11]: 14.3 ng/mL
- T max [5, 11]: 1.00 h
- t ½,z ([5]; BXA in plasma, oral BXM 1.5 mg/kg, t½,6–12 h): 2.56 h
- AUC0–12 [5, 12]: 242 ng·h/mL
- AUC0–∞ [5, 12]: 252 ng·h/mL
- C max [5, 12]: 45.7 ng/mL
- T max [5, 12]: 0.500 h
- t ½,z ([5]; BXA in plasma, oral BXM 5 mg/kg, t½,6–12 h): 2.45 h
- AUC0–12 [5, 13]: 648 ng·h/mL
- AUC0–∞ [5, 13]: 670 ng·h/mL
- C max [5, 13]: 175 ng/mL
- T max [5, 13]: 0.500 h
- t ½,z ([5]; BXA in plasma, oral BXM 15 mg/kg, t½,6–12 h): 2.26 h
- AUC0–12 [5, 14]: 1580 ng·h/mL
- AUC0–∞ [5, 14]: 1690 ng·h/mL
- C max [5, 14]: 284 ng/mL
- T max [5, 14]: 2.00 h
- t ½,z ([5]; BXA in plasma, oral BXM 50 mg/kg, t½,6–12 h): 3.14 h
- t½,z (half-life in mouse plasma) ([5]; BXA in plasma, oral baloxavir marboxil 0.5–50 mg/kg, range over doses): 2.24 to 3.14 h
- half-life in plasma compared with that in mice [6]: > 10 fold
- inhibitory values, type A more potent than type B virus strains [7]: 6- to 12 fold
- E 0 (estimate) (A/WSN/33 (H1N1) strain [8]; x = T >2 (h)): 5.141
- E 0 (estimate) (A/WSN/33 (H1N1) strain [8]; x = T >10 (h)): 4.095
- E 0 (estimate) (A/WSN/33 (H1N1) strain [8]; x = T >50 (h)): 3.569

Structure (SMILES): COC(=O)OCOc1c2n(ccc1=O)N([C@@H]1c3ccccc3SCc3c1ccc(F)c3F)[C@@H]1COCCN1C2=O [baloxavir marboxil]
- virus titre reduction in mice infected with the H1N1pdm09 strain [9]: ≥ 100 fold
- decrease in virus titre compared with oseltamivir phosphate at 5 eq mg/kg (A/Hong Kong/8/68 (H3N2)): 2.16 log10 TCID50/mL
- decrease in virus titre compared with oseltamivir phosphate at 5 eq mg/kg (B/Hong Kong/5/72): 0.97 log10 TCID50/mL
- clearance of virus from the respiratory organs (influenza A virus): did not clear the virus from the respiratory organs
- greater viral load reduction than after oseltamivir phosphate (influenza virus; [15]): 2.0 log10 TCID50/mL
- greater viral load reduction than after placebo (influenza virus; [15]): 3.5 log10 TCID50/mL
- Symptom resolution (influenza virus; type A virus infections): faster with baloxavir marboxil than placebo, but not oseltamivir phosphate
- virus titres declined compared with oseltamivir phosphate 5 or 50 eq mg/kg, q12h (A/WSN/33 (H1N1) strain [4]; [16]): 2 log10 TCID50/mL
- virus titres declined compared with vehicle (A/WSN/33 (H1N1) strain [4]; [16]): > 3 log10 TCID50/mL
- virus titres compared with the clinically equivalent or higher dose of oseltamivir phosphate (A/WSN/33 (H1N1) strain [4]; mouse, in vivo, po, 1.5 mg/kg): significantly reduced virus titres
- Lung virus titres versus each NAI or favipiravir (A/WSN/33 (H1N1) strain [4]; mouse, in vivo, po, 5 mg/kg): significantly lower
- decrease in virus titre compared with oseltamivir phosphate at 5 eq mg/kg (A/WSN/33 (H1N1) strain [4]; oral 15 mg/kg twice daily): 2.64 log10 TCID50/mL
- baloxavir marboxil in plasma ([5]; after oral baloxavir marboxil, data not shown): undetectable in almost all infected mice

Structure (SMILES): CCOC(=O)C1=C[C@@H](OC(CC)CC)[C@H](NC(C)=O)[C@@H](N)C1 [oseltamivir phosphate, reference compound]
- reduction in virus titres compared with vehicle (A/WSN/33 (H1N1) strain [4]; mouse, in vivo): 0.5–1 log10
